These results are taken from ChEMBL document CHEMBL1158484 (J Med Chem, 2009).

Activity calls are given as the source filed them. The calls are words filed in the database; no cut-off is given here. Some results are limits rather than exact numbers.

For data set [1], the system named is L6. Briefly: Cytotoxicity against rat L6 cells after 70 hrs by alamar blue assay. To be noted: L6, 70 h. The data set is classed as cell-based. On the technique in general: Resazurin is reduced to fluorescent resorufin, in cell work by metabolically active cells.
Data set [2] deals with Trypanosoma brucei rhodesiense. Nature of the data set: Antitrypanosomal activity against bloodstream Trypanosoma brucei rhodesiense STIB900 after 70 hrs by alamar blue assay. The format is functional, organism-based. Conditions: STIB900, 70 h. The essentials: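 Bloodstream forms, 2000 per well, in supplemented MEM with Earle's salts (0.2 mM 2-mercaptoethanol, 1 mM pyruvate, 0.5 mM hypoxanthine, 15% heat-inactivated horse serum). Serial dilutions, 70 h at 37 °C, 5% CO2. IC50 from sigmoidal curves; two independent runs in duplicate. DMSO ≤1%.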

A short description of data set [3]: Selectivity index, ratio of IC50 for rat L6 cells to IC50 for bloodstream Trypanosoma brucei rhodesiense STIB900. Conditions: read-out: Ratio IC50. The format is toxicity, cell-based.
Data set [4] has as its system Plasmodium falciparum. Briefly: Antiplasmodial activity after 48 hrs against chloroquine-resistant Plasmodium falciparum K1 infected human erythrocytes by [3H]hypoxanthine uptake. The format is functional, organism-based.
Data set [5] in a line: Selectivity index, ratio of IC50 for rat L6 cells to IC50 for chloroquine-resistant Plasmodium falciparum K1. The format is toxicity, cell-based. Conditions: read-out: Ratio IC50. In outline:
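Ratio of L6 IC50 to P. falciparum K1 IC50. L6: 4000 cells, 70 h at 37 °C, Alamar blue fluorescence. Parasites: infected human erythrocytes (1.25% hematocrit, 0.3% parasitemia) in low-O2 gas for 48 h, then [3H]-hypoxanthine for 24 h, uptake counted. Sigmoidal IC50s, two independent runs in duplicate.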

The subject of data set [6] is Leishmania donovani. Nature of the data set: Antileishmanial activity against axenic amastigotes of Leishmania donovani MHOM/SD/62/1S-CL2D after 72 hrs. The data set is classed as functional, organism-based. The essentials:
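Axenic amastigotes (adapted from promastigotes), 6×10^4 per well, amastigote medium, 37 °C. 2-fold compound dilutions; 72 h at 37 °C, humidified 5% CO2. Growth read by tetrazolium CellTiter absorbance at 490 nm several hours after reagent addition. IC50 from four-parameter dose–response fit. DMSO ≤1%.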

The nature of data set [7]: Selectivity index, ratio of IC50 for rat L6 cells to IC50 for axenic amastigotes of Leishmania donovani MHOM/SD/62/1S-CL2D. Conditions: read-out: Ratio IC50. The format is toxicity, cell-based. In outline:
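Ratio of L6 IC50 to L. donovani IC50. L6: 4000 cells in RPMI 1640 with 10% FBS, 70 h at 37 °C, then Alamar blue 2–3 h, fluorescence 536/588 nm. Leishmania: 6×10^4 axenic amastigotes per well, 2-fold dilutions, 72 h at 37 °C in 5% CO2, tetrazolium CellTiter read at 490 nm. IC50 from a four-parameter dose–response fit.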

Data set [8] relates to Trypanosoma brucei rhodesiense. Briefly: Antitrypanosomal activity against bloodstream Trypanosoma brucei rhodesiense STIB900 infected in NMRI mouse assessed as parasite free mouse survival at 5 mg/kg, ip administered for 4 consecutive days from day 3 to 6 postinfection measured up to 60 days. The data set is classed as functional, organism-based. Set-up: dose 5 mg/kg. The essentials:
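Female NMRI mice infected ip with 2×10^4 STIB900 bloodstream forms; groups of four dosed on 4 consecutive days, days 3-6 postinfection. Compounds in DMSO diluted with water to 10% DMSO. Untreated infected controls. Tail-blood parasitemia followed to day 60; surviving aparasitemic mice at day 60 scored cured; mean survival time recorded.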

Data set [9] deals with Trypanosoma brucei rhodesiense. Nature of the data set: Antitrypanosomal activity against bloodstream Trypanosoma brucei rhodesiense STIB900 infected in NMRI mouse assessed as survival rate at 5 mg/kg, ip administered 4 consecutive days from day 3 to 6 postinfection. The format is functional. Conditions: route intraperitoneal. The essentials:
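Female NMRI mice infected ip with 2×10^4 STIB900 bloodstream forms. Groups of four treated on days 3–6 postinfection. Compounds in DMSO diluted with water to a final 10% DMSO. Untreated infected controls. Tail blood checked for parasitemia to day 60. Surviving aparasitemic mice at day 60 scored cured; mean survival time in days from recorded deaths.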

What is called IC50 is the concentration needed to halve the response being measured. For the compound `CC(C)NC(=N)c1ccc(OCCCCCOc2ccc(C(=N)NC(C)C)nc2)cn1`, the half-inhibitory concentration (IC50) in data set [1] came to 148 µM; in data set [2], 34 nM; in [4], 6 nM; in data set [6], 6 µM. The results for the selectivity ratio in data set [3], in [5] and in data set [7] were 4350, 24700 and 25, respectively. Moreover, the outcome in [8] was inactive. In addition, in [9], the Survival was determined as 18.5 days.
Take `CO/N=C(\N)c1ccc(OCCCCCOc2ccc(/C(N)=N\OC)cn2)nc1`: the 50% inhibitory concentration (IC50) was above 185 µM in [1], 25900 nM in data set [2], 2240 nM in [4] and above 100 µM in data set [6]. The selectivity ratio in data set [3] was above 7; in [5], above 83; in [7], 2.
Regarding `N=C(N)c1ccc(OCCCCCOc2ccc(C(=N)N)cn2)nc1`, the IC50 was 137 µM in data set [1], 70 nM in data set [2], 329 nM in data set [4] and 39 µM in [6]. Moreover, the selectivity ratio in data set [3] was found to be 1960; in data set [5], 416; in data set [7], 4. Further, the result in [8] was inactive. Besides, the Survival in [9] worked out at 17.75 days.
Turning to `N/C(=N\O)c1cccc(OCCCCCOc2cccc(/C(N)=N/O)n2)n1`, the concentration for half-maximal inhibition (IC50) in data set [1] is 52.2 µM; in data set [2] it was 19000 nM; in [4] it was 10500 nM; in data set [6] it was above 50 µM. Moreover, the selectivity ratio is 3 in data set [3], 5 in data set [5] and 1 in data set [7].
Take `c1cc(OCCCCCOc2ccc(C3=NCCN3)cn2)ncc1C1=NCCN1`: the IC50 is 111 µM in data set [1], 1420 nM in data set [2], 1860 nM in [4] and above 100 µM in data set [6]. For the same compound, the selectivity ratio worked out at 78 in [3], 60 in data set [5] and 1 in data set [7].
For `N=C(N)c1cccc(OCCCCCOc2cccc(C(=N)N)n2)n1`, the IC50 in [1] is 114 µM; in data set [2], 19 nM; in data set [4] it was 27 nM; in data set [6], 4.1 µM. In addition, the selectivity ratio in data set [3] stood at 6000; in [5], 4220; in data set [7], 28. Also, the outcome in data set [8] was inactive. Further, the Survival in data set [9] is 22.5 days.
In the case of `CC(C)NC(=N)c1cc(OCCCCCOc2ccnc(C(=N)NC(C)C)c2)ccn1`, the half-inhibitory concentration (IC50) is above 155 µM in [1], 1700 nM in data set [2], 1330 nM in data set [4] and above 100 µM in data set [6]. Besides, the figures for the selectivity ratio in [3], in [5] and in data set [7] were above 91, above 117 and 2, respectively.
For `c1cc(OCCCCCOc2ccnc(C3=NCCN3)c2)cc(C2=NCCN2)n1`, the IC50 was 80.8 µM in [1], 12500 nM in data set [2], 4260 nM in data set [4] and above 100 µM in data set [6]. Moreover, the figures for the selectivity ratio in data set [3], in data set [5] and in [7] were 6, 19 and below 1, respectively.
`c1cc(OCCCCCOc2cccc(C3=NCCN3)n2)nc(C2=NCCN2)c1`: the IC50 in data set [1] stood at 14.6 µM; in [2], 3070 nM; in data set [4] it was 568 nM; in data set [6], 24 µM. Besides, the selectivity ratio in data set [3] is 5; in data set [5], 26; in [7] it was below 1.
For `N=C(N)c1ccc(OCCCCCOc2ccc(C(=N)N)cc2)cc1` [PENTAMIDINE], the Survival in data set [9] was above 45 days.
Regarding `CC(C)NC(=N)c1ccc(OCCCCCOc2ccc(C(=N)NC(C)C)cn2)nc1`, the IC50 in [1] is above 155 µM; in data set [2], 276 nM; in data set [4], 256 nM; in [6] it was above 100 µM. In addition, the results for the selectivity ratio in data set [3], in [5] and in [7] were above 562, above 605 and 2, respectively.
